Where two headings read alike, the source gives them in different places.

Experiment [1] deals with murine CAR. The following applies: cited from earlier work.
The target in experiment [2] is T1, CAR:RXR (Mus musculus, UniProt O35627). The experiment is described as follows: ITC, SRC1 box 2 peptide binding to wild-type CAR:RXR LBDs. Also noted: species or system murine (mCAR LBD), human (RXR LBD). The note with it: for affinity of ligand-bound CAR:RXR for SRC1 coactivator (in words): saturating meclizine versus TCPOBOP. For orientation: ITC needs no label: the signal is the heat of the interaction.
T1 sequence (O35627 117-358, other chains not shown): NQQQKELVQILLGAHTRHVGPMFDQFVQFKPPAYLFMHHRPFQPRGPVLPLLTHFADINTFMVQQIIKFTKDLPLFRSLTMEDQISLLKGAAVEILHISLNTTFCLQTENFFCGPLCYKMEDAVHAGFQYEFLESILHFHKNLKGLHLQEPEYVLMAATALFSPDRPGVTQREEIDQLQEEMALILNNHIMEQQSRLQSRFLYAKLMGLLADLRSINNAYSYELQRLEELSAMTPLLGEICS

Experiment [3] deals with (L343A)CAR:RXR (Mus musculus, UniProt O35627, L343A). The experiment in a line: ITC, SRC1 peptide binding to. Also noted: species or system murine (mCAR LBD), human (RXR LBD). The note with it: for ΔG / −TΔS / n (one-site binding model) / ΔH: SRC1 peptide binding, 25°C; for ΔG / −TΔS: pH 7.2; for n (one-site binding model) / ΔH: pH 7.2, average of at least three experiments ± SD.
(L343A)CAR:RXR, sequence (O35627 117-358 L343A, other chains not shown): as the sequence (O35627 117-358, other chains not shown) above, with L227A counted along it

For experiment [4], the target named is T2, (L343F)CAR:RXR (Mus musculus, UniProt O35627, L343F).
T2 sequence (O35627 117-358 L343F): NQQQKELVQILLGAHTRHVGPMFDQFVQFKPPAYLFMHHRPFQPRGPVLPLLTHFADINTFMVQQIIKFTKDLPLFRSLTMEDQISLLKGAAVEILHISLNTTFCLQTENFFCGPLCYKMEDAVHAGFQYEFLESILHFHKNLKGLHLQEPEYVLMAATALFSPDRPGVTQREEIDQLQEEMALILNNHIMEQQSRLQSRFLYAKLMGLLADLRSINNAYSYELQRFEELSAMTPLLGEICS
T2 sequence (P19793 225-462 partner limits assumed): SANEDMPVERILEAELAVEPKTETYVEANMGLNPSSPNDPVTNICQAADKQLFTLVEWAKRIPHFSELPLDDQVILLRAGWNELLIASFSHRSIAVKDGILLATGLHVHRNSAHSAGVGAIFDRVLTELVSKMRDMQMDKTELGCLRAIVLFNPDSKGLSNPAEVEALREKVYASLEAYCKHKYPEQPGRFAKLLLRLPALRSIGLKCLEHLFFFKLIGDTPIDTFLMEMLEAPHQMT
The experiment is described as follows: ITC, SRC1 peptide binding to. The note with it: for ΔG / −TΔS / n (one-site binding model) / ΔH: SRC1 peptide binding, 25°C; for ΔG / −TΔS: pH 7.2; for n (one-site binding model) / ΔH: pH 7.2, average of at least three experiments ± SD. Set-up: species or system murine (mCAR LBD), human (RXR LBD).

The subject of experiment [5] is CAR:(W282F)RXR. The experiment in a line: steady-state tryptophan fluorescence quenching, CAR:
The format is binding, murine (mCAR LBD), human (RXR LBD). The note with it: 1.0 μM protein (Figure S2); excitation 295 nm; pH 8.0.

Experiment [6] deals with CAR:(W305F)RXR. The experiment is described as follows: steady-state tryptophan fluorescence quenching, CAR:
The class given is binding, murine (mCAR LBD), human (RXR LBD). The note with it: 1.0 μM protein (Figure S2); excitation 295 nm; pH 8.0. In a few lines: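 Human RXR LBD (residues 225–462) carrying W305F, co-expressed with CAR LBD in E. coli BL21(DE3) Gold (0.5 mM IPTG, 20 h, 20°C). Heterodimer purified by Ni-NTA, then size exclusion in 20 mM Tris-HCl pH 8.0, 250 mM NaCl, 2.5 mM EDTA, 5.0 mM DTT. Steady-state emission scanned 305–400 nm and compared with wild-type and W282F heterodimers at 340 nm.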

For experiment [7], the target named is T1, CAR:RXR. The experiment in a line: effect of CAR ligands on 9-cis-retinoic acid. The class given is binding, murine (mCAR LBD), human (RXR LBD). The following applies: fluorescence quenching at 340 nm upon titrating 9c into CAR:RXR.
In experiment [8] the test system is CAR LBD within CAR:RXR. The experiment is described as follows: differential amide HDX MS, CAR portion of CAR:RXR. Set-up: species or system murine. The note with it: for HDX kinetics versus unliganded CAR:RXR (in words): 4°C, pH 8, 10–3600 seconds.
In experiment [9] the test system is RXR LBD within CAR:RXR. The experiment is described as follows: differential amide HDX MS, RXR portion of CAR:RXR. Also noted: species or system human. The note with it: 4°C, pH 8, 10–3600 seconds.
In experiment [10] the test system is mCAR. The following applies: LXRE response element, HepG2 cells; ref Huang et al., 2004; cited from earlier work.
The subject of experiment [11] is human CAR isoform. The note with it: ref Huang et al., 2004; cited from earlier work.
Where [12] appears, read: SRC1 peptide binding in the presence of meclizine (ten-fold excess), 25°C, pH 7.2.
The mark [13] stands for this setting: SRC1 peptide binding in the presence of meclizine (ten-fold excess), 25°C, pH 7.2, average of at least three experiments ± SD.
Setting [14] is: residues 327–358 (H10, H11, H12).

For `C[C@]12CC[C@@H](O)C[C@@H]1CC[C@@H]1[C@@H]2CC[C@]2(C)C=CC[C@@H]12` [androstenol, 5α-androst-16-en-3α-ol], the “ligand function on murine CAR (in words)” value in experiment [1] (androstane metabolites, ref Forman et al., 1998) is “physiological inverse agonist ligands of murine CAR”.

For `CC[C@H](C)[C@H](NC(=O)[C@H](CCCCN)NC(=O)[C@H](Cc1c[nH]cn1)NC(=O)[C@@H](N)CCCNC(=N)N)C(=O)N[C@@H](CC(C)C)C(=O)N[C@@H](Cc1c[nH]cn1)C(=O)N[C@@H](CCCNC(=N)N)C(=O)N[C@@H](CC(C)C)C(=O)N[C@@H](CC(C)C)C(=O)N[C@@H](CCC(N)=O)C(=O)N[C@@H](CCC(=O)O)C(=O)NCC(=O)N[C@@H](CO)C(=O)O` [SRC1 peptide], the ΔG in experiment [2] (setting [12]) is -8.2 kcal/mol; in experiment [3] (L343A (TCPOBOP)), -7.8 kcal/mol; in experiment [3] (L343A (no ligand)), -6.6 kcal/mol; in experiment [4] (L343F (androstenol)) it was -7.3 kcal/mol; in experiment [4] (L343F (no ligand)), -8.2 kcal/mol. For the same compound, the “−TΔS” value in [2] (setting [12]) is reported as 1.7 kcal/mol; in [3] (L343A (TCPOBOP)), 3.7 kcal/mol; in experiment [3] (L343A (no ligand)) it was 4.0 kcal/mol; in [4] (L343F (androstenol)) it was 2.7 kcal/mol; in experiment [4] (L343F (no ligand)) it was 0.30 kcal/mol. Further, the “n (one-site binding model)” value in [2] (setting [13]) amounted to 0.95 ± 0.08; in experiment [3] (L343A (TCPOBOP)), 0.92 ± 0.14; in experiment [3] (L343A (no ligand)), 1.0 ± 0.13; in experiment [4] (L343F (androstenol)), 1.0 ± 0.04; in experiment [4] (L343F (no ligand)), 0.97 ± 0.05. In addition, the ΔH in experiment [2] (setting [13]) is -9.9 ± 0.3 kcal/mol; in experiment [3] (L343A (TCPOBOP)), -11.5 ± 0.8 kcal/mol; in [3] (L343A (no ligand)) it was -10.6 ± 0.5 kcal/mol; in experiment [4] (L343F (androstenol)) it was -10.0 ± 0.2 kcal/mol; in experiment [4] (L343F (no ligand)), -8.5 ± 0.2 kcal/mol. The “unfavorable entropy (TΔS) of SRC1 peptide binding (in words)” value in experiment [3] ((L343A)CAR:RXR, no ligand) is “appreciably higher unfavorable entropy (TΔS)”. In addition, the “affinity for SRC1 peptide (in words)” value in experiment [3] ((L343A)CAR:RXR, no ligand, versus wild-type CAR) was “lower than wild-type CAR”. Besides, the “affinity for coactivator and entropy (in words)” value in experiment [4] ((L343F)CAR:RXR, no ligand, versus wild-type complex) is “significantly greater affinity for coactivator and lower unfavorable entropy compared to the wild-type complex”.

Consider `Clc1cnc(Oc2ccc(Oc3ncc(Cl)cc3Cl)cc2)c(Cl)c1` [TCPOBOP, 1,4-bis[2-(3,5-dichloropyridyloxy)]benzene], for which, in experiment [2], the “affinity of ligand-bound CAR:RXR for SRC1 coactivator (in words)” value is “higher affinity for coactivator than meclizine”. The “tryptophan quenching of CAR:(W282F)RXR (in words)” value in experiment [5] was “strong dose-dependent increase in tryptophan quenching”. Further, the “tryptophan fluorescence response of CAR:(W305F)RXR (in words)” value in experiment [6] was “no significant response”. For the same compound, the “effect on 9c binding to CAR:RXR (in words)” value in experiment [7] was “do not appear to significantly affect 9-cis-retinoic acid (9c) binding to CAR:RXR”. Besides, the “overall impact on conformational dynamics of CAR (in words)” value in [8] (differential HDX, TCPOBOP compared with meclizine) is “broader and of greater magnitude than that of meclizine”. In addition, the “HDX kinetics versus unliganded CAR:RXR (in words)” value in [8] (residues 143–178 (helices H2′, H2″, parts of H3)) is given as “significant protection from exchange”; in [8] (setting [14]), “most significant reductions in HDX behavior”. In experiment [8] (residues 339–345, CAR(TCPOBOP):RXR compared with CAR(meclizine):RXR), the “HDX exchange kinetics, residues 339–345 in CAR (in words)” value is reported as “greater magnitude reduction in exchange kinetics”. The “HDX kinetics of RXR versus unliganded CAR:RXR (in words)” value in experiment [9] (RXR residues 416–432 (helix H10)) is reported as “significant reduction in HDX kinetics”. Moreover, the “agonist response (in words)” value in experiment [10] was “stronger agonist response from CAR than meclizine”. Also, the “transactivation by murine CAR (in words)” value in experiment [1] (ref Tzameli et al., 2000) is reported as “further enhanced”.

Consider `Cc1cccc(CN2CCN(C(c3ccccc3)c3ccc(Cl)cc3)CC2)c1` (stereo not drawn) [meclizine, 1-[(4-chlorophenyl)(phenyl)methyl]-4-(3-methylbenzyl)piperazine], for which, in experiment [2], the “affinity of ligand-bound CAR:RXR for SRC1 coactivator (in words)” value is “affinity for coactivator is less than CAR(TCPOBOP)”. Also, the “HDX kinetics versus unliganded CAR:RXR (in words)” value is listed as “significantly protected to exchange” in [8] (residues 228–245 (segment of β-sheet and H6)); “significantly protected to exchange” in experiment [8] (setting [14]). Besides, the “HDX kinetics of RXR versus unliganded CAR:RXR (in words)” value in [9] (84 regions of RXR) is “no significant differences in exchange kinetics in RXR”. Moreover, in [10], the “agonist response (in words)” value is recorded as “mCAR agonist”. Also, the “function on human CAR (in words)” value in experiment [11] is recorded as “inverse agonist”. In addition, the “transactivation by murine CAR (in words)” value in [1] (ref Huang et al., 2004) is recorded as “further enhanced”.
